Entries after “also recorded” stand apart in the source; their conditions may differ.
Legend:
[1] = Pharmacokinetic study after single IV injection; type: in vivo, male Sprague–Dawley rats
[2] = Bioimaging of Pt in mouse kidney by laser ablation ICP-MS; type: in vivo; details: listed as PP
Summary of the method: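 Mouse kidneys were dissected at 2, 12 and 24 h after IV injection, following the biodistribution procedure. Reference drug was dosed to match on (dach)Pt content. Kidneys were cryostat-sectioned at 100 μm and dried at room temperature. Pt was mapped by femtosecond laser ablation ICP-MS.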

[3] = Critical aggregation concentration by fluorescence pyrene method; type: physicochemical; details: in saline
[4] = test system: gastric tumor cell line (MKN-28); assay: Nude mouse xenograft trial; type: in vivo, BALB/C nude mice
Summary of the method: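 MKN-28 xenografts were grown in BALB/C nude mice (5 weeks, 15–20 g). Test and reference drugs were dosed to equal (dach)Pt content, at 8 mg (dach)Pt/kg, and reference drug was also given at 16 mg (dach)Pt/kg. Tumour growth and body weight were monitored.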

[5] = test system: non-small-cell lung carcinoma A549 cells; assay: Biodistribution of Cy5.5-labeled PP by ex vivo imaging in tumor-bearing mice; design: species or system BALB/C nude mice; details: Cy5.5-labeled PP 60 mg/kg IV
Summary of the method: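 BALB/C nude mice (5 weeks, 15–20 g) were acclimatised for 4 days. A549 cells (1×10^7 in serum-free RPMI 1640) were injected s.c. into the right flank. After 2 weeks, with tumours at 250–300 mm3, mice received the Cy5.5-labelled conjugate (60 mg/kg in saline) IV via the tail vein. Mice were killed at 12, 24, 48 and 72 h, with blood taken by cardiac puncture. Tumour, muscle, liver, kidney, spleen, lung and blood were imaged by CCD camera through a 680–720 nm Cy5.5 emission filter.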

[6] = Particle size distribution by dynamic light scattering; type: physicochemical; details: hydrodynamic size
male ICR mice = assay: Acute toxicity study; type: in vivo
[7] = Solubility of the isolated solid; type: physicochemical; details: light yellow solid
In vitro release of = type: physicochemical; details: for accumulated amount of released (dach)Pt(II): pH 7.4, 37°C
Summary of the method: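 Conjugate solution (2 mg/mL) was dialysed in cellulose tubing (MWCO 2,000 Da) against phosphate buffer at pH 5.4 or 7.4, at 37°C with stirring at 100 rpm under sink conditions. Dialysate was sampled at set times over 10 days. Released Pt was measured by ICP-MS and expressed as cumulative % of total loaded (dach)Pt.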

[8] = Lower critical solution temperature; type: physicochemical
[9] = Clearance study of Cy5.5-labeled PP from major organs by ex vivo imaging; type: in vivo, BALB/C nude mice; details: Cy5.5-labeled PP 300 mg/kg IV, mice without tumor, postinjection
Summary of the method: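 Tumour-free BALB/C nude mice (n=30; 5 weeks, 15–20 g; acclimatised 4 days) received the Cy5.5-labelled conjugate at 300 mg/kg IV via the tail vein. Mice were killed at short intervals during week 1, then weekly. Dissected organs were imaged by CCD camera through a 680–720 nm Cy5.5 filter until each organ's intensity fell below that of a blank organ.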

## O=C1[O][Pt]2([NH][C@@H]3CCCC[C@H]3[NH]2)[O]C1=O [Oxaliplatin, oxaliplatin, reference compound]
[1]; single IV 1 mg (dach)Pt/kg, male rats, listed as OX
  AUC: 2,320.4 ng h/mL

## [NP(MPEG550)(AE)(AA)Pt(dach)]n [Polyplatin]
[2]; 12 and 24 hours postinjection
  excretion of platinum from kidney: more rapidly excreted than monomeric OX
[2]; 2 hours postinjection, same dose based on (dach)Pt content
  platinum distribution/accumulation in kidney: accumulates much less in kidney; also recorded: much less and relatively homogeneous distribution; also recorded: accumulated much less in the kidney
[3]
  critical aggregation concentration (CAC): 18.5 mg/L
[3]; unit as printed in b33
  critical aggregation concentration (CAC): 18.5 mg/L
[4]; 8 mg (dach)Pt/kg IV on days 1, 5, 9, MKN-28 xenograft
  antitumor activity: comparable to OX
[4]; 16 mg (dach)Pt/kg IV, MKN-28 xenograft
  death of test mice: without any death
[4]; MKN-28 xenograft, listed as PP
  antitumor efficacy compared with OX, overall: remarkably higher antitumor activity
  systemic toxicity compared with OX: lower systemic toxicity; also recorded: low systemic toxicity
[4]; double dose of 16 mg (dach)Pt/kg IV on days 1, 5, 9, MKN-28 xenograft, listed as PP
  antitumor activity: much better activity
[4]; low and high doses, during the drug injection period (days 1, 5, and 9)
  body weight changes: nearly no body weight changes
[5]; 12 to 72 hours postinjection
  plasma concentration course (fluorescence): decrease slowly
[5]; A549 tumor-bearing mice, EPR effect, listed as PP
  tumor accumulation / tumor selectivity: high tumor selectivity
[5]; A549 tumor-bearing mice, postinjection
  time of maximum concentration in tumor: 48 h
[5]; at 48 hours postinjection
  tumor-to-tissue ratio, maximum value: 12
[6]
  mean diameter: 55.1 nm
Male ICR mice; 5, 50, 300 and 2,000 mg/kg IV, 14 days
  body weight change depending on the dose: no considerable difference in body weight change
Male ICR mice; IV in saline, ICR mice, 14 days observation
  LD50: more than 2000 mg/kg
[7]
  solubility: soluble in water and polar organic solvents
[1]; PP (6.3 mL/h) compared with OX (116.36 mL/h)
  clearance time relative to OX: about 18 times
[1]; PP compared with OX, rats
  half-life of the β phase relative to OX: more than twice longer
[1]; single IV 1 mg (dach)Pt/kg, male rats, listed as PP
  t1/2 β: 13.3 h
In vitro release of; pH 5.4, 37°C, 10 days
  accumulated amount of platinum released: 98%
In vitro release of; 24 hours
  accumulated amount of released (dach)Pt(II): 18%
In vitro release of; 10 days
  accumulated amount of released (dach)Pt(II): 72%
[8]; 5% solution
  Lower critical solution temperature (LCST): higher than 100 °C
[8]; given with the synthesis
  Lower critical solution temperature (LCST): > 100 °C
[9]
  time to clearance from all the major organs including the liver: about 4 weeks

— article PMC4780734 (International Journal of Nanomedicine, 2016)
